Laboratory results reported in publication PMC3403534 (Journal of Biomolecular Screening, 2009).
Where two headings read alike, the source gives them in different places.

Experiments:
[1] = molecular target: T1, TNAP (Homo sapiens, UniProt P05186); settings: ref Fishman and Sie, 1971; Van Belle, 1976; Farley et al., 1980; cited from earlier work
T1 sequence (P05186 18-501 limits assumed): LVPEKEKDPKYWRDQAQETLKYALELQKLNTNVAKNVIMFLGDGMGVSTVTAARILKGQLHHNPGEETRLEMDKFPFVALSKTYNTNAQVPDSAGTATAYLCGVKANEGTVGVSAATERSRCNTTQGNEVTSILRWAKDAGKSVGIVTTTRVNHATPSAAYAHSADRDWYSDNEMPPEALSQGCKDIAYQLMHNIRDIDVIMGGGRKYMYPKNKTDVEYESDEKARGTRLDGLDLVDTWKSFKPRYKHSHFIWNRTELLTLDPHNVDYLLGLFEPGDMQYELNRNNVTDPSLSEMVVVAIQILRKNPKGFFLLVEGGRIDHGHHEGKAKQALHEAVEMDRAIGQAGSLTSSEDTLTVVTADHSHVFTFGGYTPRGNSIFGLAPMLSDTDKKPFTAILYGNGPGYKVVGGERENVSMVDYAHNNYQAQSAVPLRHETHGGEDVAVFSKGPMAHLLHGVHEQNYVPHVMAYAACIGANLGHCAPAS

[2] = molecular target: T1, TNAP; experiment: Luminescent TNAP assay with CDP-star substrate; type: biochemical
[3] = molecular target: T2, IAP (Homo sapiens, UniProt P09923); experiment: Luminescent IAP selectivity assay; type: biochemical; settings: read-out: SDCCG panel IC50 IAP, […] CDP-star
T2 sequence (P09923 20-503 limits assumed): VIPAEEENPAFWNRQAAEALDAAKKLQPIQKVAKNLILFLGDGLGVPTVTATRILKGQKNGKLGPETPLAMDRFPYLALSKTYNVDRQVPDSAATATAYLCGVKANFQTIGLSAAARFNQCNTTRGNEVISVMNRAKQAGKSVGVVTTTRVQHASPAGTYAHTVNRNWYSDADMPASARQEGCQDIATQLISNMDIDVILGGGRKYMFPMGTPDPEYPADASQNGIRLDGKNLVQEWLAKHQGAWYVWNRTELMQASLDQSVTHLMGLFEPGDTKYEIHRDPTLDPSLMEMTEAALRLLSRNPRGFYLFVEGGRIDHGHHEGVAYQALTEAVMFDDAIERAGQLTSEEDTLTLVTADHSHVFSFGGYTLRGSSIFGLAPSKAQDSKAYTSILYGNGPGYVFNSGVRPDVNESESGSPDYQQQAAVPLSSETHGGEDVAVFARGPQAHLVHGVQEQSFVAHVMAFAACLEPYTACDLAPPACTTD

[4] = molecular target: PLAP (Homo sapiens, UniProt P05187); experiment: Luminescent PLAP selectivity assay; type: biochemical; settings: read-out: SDCCG panel IC50 PLAP, 85 µM CDP-star
Outline: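 Run as an analogue of the luminescent TNAP assay: CDP-star held at the PLAP Km. The TNAP version used 100 mM DEA-HCl pH 9.8, 1 mM MgCl2 and 20 uM ZnCl2, with luminescence read after 30 min at room temperature. Percent inhibition was computed against negative and positive control wells. Dose-response data were fitted to the Hill equation for IC50, excluding nephelometrically precipitating concentrations.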

[5] = molecular target: T1, TNAP; type: biochemical; settings: for MOI vs CDP*: mode of inhibition with respect to CDP-star (UC uncompetitive, C competitive); for MOI vs DEA: mode of inhibition with respect to DEA (C competitive, NC non-competitive)
[6] = molecular target: T1, TNAP; experiment: Colorimetric TNAP assay, pNPP substrate, absorbance at 405 nm; type: biochemical; settings: colorimetric assays, 1 M DEA, compared with luminescent assay
[7] = read-out: IC50 SAR-Lumi, dry powder compounds, 100 mM DEA
[8] = read-out: SDCCG panel IC50 TNAP

Sequence of PLAP (P05187 23-506 limits assumed): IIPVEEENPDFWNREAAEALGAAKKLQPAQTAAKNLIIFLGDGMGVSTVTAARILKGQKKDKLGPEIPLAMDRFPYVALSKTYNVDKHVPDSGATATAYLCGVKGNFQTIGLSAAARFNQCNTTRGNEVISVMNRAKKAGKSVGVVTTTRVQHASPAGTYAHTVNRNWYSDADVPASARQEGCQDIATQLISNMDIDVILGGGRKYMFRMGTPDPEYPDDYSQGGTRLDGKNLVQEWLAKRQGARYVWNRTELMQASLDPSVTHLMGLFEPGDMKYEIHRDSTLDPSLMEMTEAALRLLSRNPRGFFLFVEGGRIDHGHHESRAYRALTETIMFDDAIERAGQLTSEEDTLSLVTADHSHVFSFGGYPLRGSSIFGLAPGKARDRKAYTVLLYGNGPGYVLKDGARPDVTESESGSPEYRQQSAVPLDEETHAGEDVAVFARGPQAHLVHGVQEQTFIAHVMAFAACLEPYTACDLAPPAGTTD

| Structure (SMILES) | Mode of inhibition of TNAP by known inhibitors [1] | IC50 [2, 7] | IC50 [2, 8] | IC50 [3] | IC50 [4] | MOI vs CDP* [5] | MOI vs DEA [5] | Activity in the colorimetric assay [6] |
| --- | --- | --- | --- | --- | --- | --- | --- | --- |
| NC(N)=NCCCC[C@H](N)C(=O)O [L-homoarginine] | inhibited uncompetitively | – | – | – | – | – | – | – |
| O=C(O)c1cc(-c2ccccc2Cl)n[nH]1 [MLS-0005718] | – | 743 nM | 743 nM | 43500 nM | > 100000 nM | competitive with CDP-star | competitive mechanism | – |
| COc1ccc(C)cc1S(=O)(=O)Nc1cccnc1 [MLS-0010847] | – | 926 nM | 926 nM | > 100000 nM | > 100000 nM | – | – | – |
| COc1ccc(OC)c(S(=O)(=O)Nc2cnc3ccccc3c2)c1 [MLS-0038949] | – | – | – | – | > 100000 nM | – | – | – |
| O=c1cc(-c2cccc3ccccc23)[nH][nH]1 [MLS-0039961] | – | 4620 nM | – | > 100000 nM | > 100000 nM | competitive with CDP-star | non-competitive | – |
| COc1ccc(OC)c(S(=O)(=O)Nc2ccc(O)c(Sc3ncn[nH]3)c2)c1 [MLS-0043574] | – | – | – | – | – | – | – | inactive |
| O=C1C2CC=CCC2C(=O)N1c1n[nH]c(Cc2ccccc2)n1 (stereo not shown) [MLS-0067142] | – | 186 nM | 186 nM | 539 nM | 3140 nM | competitive with CDP-star | competitive mechanism | – |
| c1ccc([C@H]2CN3CCSC3=N2)cc1 [levamisole] | inhibited uncompetitively | – | – | – | – | – | – | – |
